pIC50: −log10 of the molar value. ≈ marks a conversion by molar mass, not a printed value.

In data set [1] the target is Transient receptor potential cation channel subfamily A member 1 (Homo sapiens, UniProt O75762). The experiment in a line: Antagonist activity at human TRPA1 expressed in HEK293-TREx cells assessed as change in calcium level by Fluo-4NW assay. In kind it is cell-based. The gist of the method: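 Human receptor; values are means of at least 2 experiments, with replicate error within 20% of value.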
Sequence of Transient receptor potential cation channel subfamily A member 1 (O75762 whole entry): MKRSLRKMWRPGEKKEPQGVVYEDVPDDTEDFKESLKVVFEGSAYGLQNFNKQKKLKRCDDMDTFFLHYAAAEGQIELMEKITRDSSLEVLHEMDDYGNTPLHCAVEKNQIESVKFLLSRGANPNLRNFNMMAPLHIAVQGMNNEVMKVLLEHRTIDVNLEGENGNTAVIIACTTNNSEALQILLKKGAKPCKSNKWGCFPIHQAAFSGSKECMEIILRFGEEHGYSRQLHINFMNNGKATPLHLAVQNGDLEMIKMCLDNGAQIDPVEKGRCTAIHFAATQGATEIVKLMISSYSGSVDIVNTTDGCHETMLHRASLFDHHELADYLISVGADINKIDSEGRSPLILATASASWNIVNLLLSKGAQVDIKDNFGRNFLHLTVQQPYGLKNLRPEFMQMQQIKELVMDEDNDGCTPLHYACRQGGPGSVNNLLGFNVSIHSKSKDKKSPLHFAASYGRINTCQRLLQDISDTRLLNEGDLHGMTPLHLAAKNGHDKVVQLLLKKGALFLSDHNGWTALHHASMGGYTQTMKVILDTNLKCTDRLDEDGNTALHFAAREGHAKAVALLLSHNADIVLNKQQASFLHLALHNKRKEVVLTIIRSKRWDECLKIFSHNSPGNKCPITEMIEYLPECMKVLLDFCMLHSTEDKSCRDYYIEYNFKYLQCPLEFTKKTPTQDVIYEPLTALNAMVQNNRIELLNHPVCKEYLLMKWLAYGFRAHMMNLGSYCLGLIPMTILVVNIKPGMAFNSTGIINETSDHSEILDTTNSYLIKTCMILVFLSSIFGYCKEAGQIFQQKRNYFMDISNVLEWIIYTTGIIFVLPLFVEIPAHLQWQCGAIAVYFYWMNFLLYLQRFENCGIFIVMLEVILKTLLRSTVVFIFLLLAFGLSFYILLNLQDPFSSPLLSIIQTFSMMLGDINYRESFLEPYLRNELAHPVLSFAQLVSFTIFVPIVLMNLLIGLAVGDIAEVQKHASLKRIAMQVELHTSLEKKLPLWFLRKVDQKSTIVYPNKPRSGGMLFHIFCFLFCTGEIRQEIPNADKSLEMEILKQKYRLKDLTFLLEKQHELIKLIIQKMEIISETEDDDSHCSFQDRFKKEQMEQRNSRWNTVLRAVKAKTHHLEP

Data set [2] is described as follows: Apparent permeability from apical to basolateral across human Caco2 cells at pH 7.4 at 10 uM by Transwell assay. In kind it is ADME, cell-based. As to conditions: Caco-2, pH 7.4. Put shortly:
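Caco-2 monolayer in a Transwell format. Compound at 10 μM is applied apically and apical-to-basolateral apparent permeability is measured at pH 7.4.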
In general terms: Passage across Caco-2 layers is used to estimate intestinal permeability.

Data set [3] in a line: Thermodynamic solubility of the compound in buffer at pH 7.4 by HPLC/UV detection method. In kind it is physicochemical. As to conditions: read-out: Therm_solubility. The gist of the method: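 Thermodynamic solubility in pH 7.4 buffer. Dissolved compound is quantified by HPLC with UV detection.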
A further data set deals with Plasma. The experiment in a line: Fraction unbound in human plasma at 10 uM by equilibrium dialysis method. In kind it is ADME, cell-free. The gist of the method: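 Test compound at 10 μM in human plasma. Binding is measured by equilibrium dialysis.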
(In equilibrium dialysis only unbound substance equilibrates across the membrane.)

Data set [4] in a line: Intrinsic clearance in human liver microsomes at 1 uM in presence of NADPH. The conditions noted are these: read-out: CLH. In kind it is ADME. Put shortly:
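Incubated with human liver microsomes at 1 mg/mL protein plus NADPH. Test compound at 1 μM.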

The target in another data set is T1, Cytochrome P450 1A2 (Homo sapiens, UniProt P05177).
T1 sequence (P05177 whole entry): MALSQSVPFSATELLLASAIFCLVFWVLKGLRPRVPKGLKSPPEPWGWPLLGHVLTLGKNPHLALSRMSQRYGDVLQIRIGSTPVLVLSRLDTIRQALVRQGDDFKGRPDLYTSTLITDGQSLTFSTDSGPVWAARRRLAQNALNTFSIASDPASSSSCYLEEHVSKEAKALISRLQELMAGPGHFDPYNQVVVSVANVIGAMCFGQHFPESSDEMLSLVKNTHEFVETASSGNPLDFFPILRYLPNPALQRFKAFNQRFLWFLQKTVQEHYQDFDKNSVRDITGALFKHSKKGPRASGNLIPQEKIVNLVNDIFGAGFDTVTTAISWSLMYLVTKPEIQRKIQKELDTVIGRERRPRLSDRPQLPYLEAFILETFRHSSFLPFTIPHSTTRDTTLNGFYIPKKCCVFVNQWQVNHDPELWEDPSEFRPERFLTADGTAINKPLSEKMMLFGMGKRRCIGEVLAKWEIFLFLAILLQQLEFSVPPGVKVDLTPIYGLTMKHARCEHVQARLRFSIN
The experiment in a line: Competitive inhibition of CYP1A2 in human liver microsomes by LC-MS/MS analysis. In kind it is ADME. The gist of the method:
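Competitive inhibition screen in human liver microsomes using standard probe substrates. Metabolites are detected by LC-MS/MS. The panel also covered 2C9, 2C19, 2D6 and 3A4.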

In a further data set the target is CYP2D6 (Homo sapiens, UniProt P10635). The data set can be described thus: Time-dependent inhibition of CYP2D6 in human liver microsomes at 10 uM by LC-MS/MS analysis. In kind it is ADME. The gist of the method: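 IC50-shift screen for time-dependent inhibition in human liver microsomes with test compound at 10 μM. The panel also covered 1A2, 2C9 and 3A4.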
Sequence of CYP2D6 (P10635 whole entry): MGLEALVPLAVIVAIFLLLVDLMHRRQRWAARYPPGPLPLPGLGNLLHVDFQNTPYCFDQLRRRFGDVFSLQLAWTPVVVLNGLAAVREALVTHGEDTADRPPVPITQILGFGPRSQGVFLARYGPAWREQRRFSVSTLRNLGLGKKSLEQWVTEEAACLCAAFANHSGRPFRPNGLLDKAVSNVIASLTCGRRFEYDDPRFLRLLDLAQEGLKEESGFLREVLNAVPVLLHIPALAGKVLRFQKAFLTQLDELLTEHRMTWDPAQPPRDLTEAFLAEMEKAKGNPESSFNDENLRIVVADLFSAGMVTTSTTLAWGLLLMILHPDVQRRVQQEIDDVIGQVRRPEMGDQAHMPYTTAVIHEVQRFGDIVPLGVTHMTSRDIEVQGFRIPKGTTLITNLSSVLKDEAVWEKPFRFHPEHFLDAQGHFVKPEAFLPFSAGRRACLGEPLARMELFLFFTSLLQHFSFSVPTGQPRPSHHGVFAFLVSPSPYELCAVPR
Background: Liver microsomes are a subcellular fraction often used to study metabolism.

As to `CCCNc1cc(N)cc(C(F)(F)F)c1`, the negative-log IC50 (pIC50) in data set [1] was less than 4.49.
Same read-out and setting: with `CC(C)C(C)Nc1cc(NC(=O)c2cccs2)cc(C(F)(F)F)c1` (stereo not given) the figure was 5.89; with `CCCNc1cc(NC(=O)c2ccncc2)cc(C(F)(F)F)c1`, 5.59.
Regarding `CCCN(C)c1cc(NC(=O)c2c(F)cccc2F)cc(C(F)(F)F)c1`, the pIC50 in data set [1] was less than 4.49.
On to `CCCOc1cc(NC(=O)c2c(F)cccc2F)cc(C(F)(F)F)c1`, for which the pIC50 in data set [1] was less than 4.49.
As to `CC(C)Nc1cc(NC(=O)c2c(F)cccc2F)cc(C(F)(F)F)c1`, the negative logarithm of the IC50 (pIC50) in data set [1] is 7.04. Further, the Papp A→B at 10 µM in data set [2] was 6.9 ×10⁻⁶ cm/s. In data set [3], the solubility thermodynamic came out at 1 µM (≈ 0.358 µg/mL). Further, in the data set with Plasma, the Fu is given as less than 1%. Also, the microsomal CLint at 1 µM in data set [4] was determined as 73 µL/min/mg.
Take `CCCNc1cc(NC(=O)c2ccc(F)c(F)c2)cc(C(F)(F)F)c1`: the pIC50 in data set [1] was 5.92.
Still for that read-out and setting: the same measure for `COC(=O)Nc1cc(NC(=O)c2cccs2)cc(C(F)(F)F)c1`: 5.64; for `CC(C)Nc1cc(NC(=O)c2cccs2)cc(C(F)(F)F)c1`: 6.54; for `CC(C)CNc1cc(NC(=O)c2cccs2)cc(C(F)(F)F)c1`: 6.10.
For the compound `CCCNc1cc(NC(=O)c2cccnc2)cc(C(F)(F)F)c1`, the pIC50 in data set [1] was 6.03.
Take `O=C(Nc1cc(NCc2ccccc2)cc(C(F)(F)F)c1)c1cccs1`: the pIC50 in data set [1] was 5.54.
Consider `O=C(Nc1cc(NCCc2ccccc2)cc(C(F)(F)F)c1)c1cccs1`, for which, in data set [1], the pIC50 was 5.41.
`CCCNc1cc(NC(=O)c2c(F)cccc2F)cc(C(F)(F)F)c1`: the pIC50 was 6.96 in data set [1] and 5.82 at Cytochrome P450 1A2. In data set [2], the Papp A→B at 10 µM was determined as 2.7 ×10⁻⁶ cm/s. For the same compound, the solubility thermodynamic in data set [3] amounted to 7 µM (≈ 2.51 µg/mL). In addition, the Fu in the data set on Plasma is less than 1%. Moreover, in data set [4], the microsomal CLint at 1 µM amounted to 96 µL/min/mg.
Take `CCNc1cc(NC(=O)c2c(F)cccc2F)cc(C(F)(F)F)c1`: the pIC50 in data set [1] is 7.13. Besides, the solubility thermodynamic in data set [3] was found to be 5 µM (≈ 1.72 µg/mL). The same compound returned a Fu in the data set on Plasma of less than 1%. Also, the microsomal CLint at 1 µM in data set [4] came out at 115 µL/min/mg.
As for `CCCNc1cc(NC(=O)c2ccccn2)cc(C(F)(F)F)c1`, in data set [1], the pIC50 is less than 4.49.
The same measure, in the same setting: the same measure for `CCCNc1cc(C)cc(NC(=O)c2c(F)cccc2F)c1`: 5.72; for `CCCNc1cc(NC(=O)c2ccc(F)cc2)cc(C(F)(F)F)c1`: 5.85.
Take `CCCN(CCC)c1cc(NC(=O)c2cccs2)cc(C(F)(F)F)c1`: the pIC50 in data set [1] was less than 4.49.
Take `CCCNc1cc(NC(=O)c2ccccc2)cc(C(F)(F)F)c1`: the negative logarithm of the IC50 (pIC50) was 6.70 in data set [1] and 6.85 at Cytochrome P450 1A2. In data set [2], the Papp A→B at 10 µM was determined as 6.2 ×10⁻⁶ cm/s. Further, the solubility thermodynamic in data set [3] amounted to 8 µM (≈ 2.58 µg/mL). In addition, the Fu with Plasma was less than 1%. This compound also returned an inhibition at 10 µM against CYP2D6 of 35%. The microsomal CLint at 1 µM in data set [4] was determined as 154 µL/min/mg.
As for `CCCNc1cc(NC(=O)c2cccs2)cc(C(F)(F)F)c1`, in data set [1], the pIC50 was 6.41.
In the case of `O=C(Nc1cc(NCc2cccs2)cc(C(F)(F)F)c1)c1cccs1`, the pIC50 in data set [1] was 5.57.

The pIC50 is −log10 of the IC50, conventionally taken in molar units. By Papp A→B is commonly meant the apparent permeability from the apical to the basolateral side of a cell layer. A word on the inhibition: it is the relative decrease from the control value, in per cent.
